Test results: ChEMBL document CHEMBL4020830, “Design, Synthesis, and Evaluation of a Novel Series of Indole Sulfonamide Peroxisome Proliferator Activated Receptor (PPAR) α/γ/δ Triple Activators: Discovery of Lanifibranor, a New Antifibrotic Clinical Candidate” (J Med Chem, 2018)
The source made the active and inactive calls. No cut-off for these calls is given here.

Tests used:
[1] = target: T1, Peroxisome proliferator-activated receptor delta (Homo sapiens) (UniProt Q03181); assay: Transactivation of human GAL4-fused PPARdelta LBD expressed in African green monkey COS7 cells co-expressing 5Gal4 pGL3 TK Luc after overnight incubation by luciferase reporter gene assay relative to GW501516; assay type: cell-based
T1 sequence (whole entry): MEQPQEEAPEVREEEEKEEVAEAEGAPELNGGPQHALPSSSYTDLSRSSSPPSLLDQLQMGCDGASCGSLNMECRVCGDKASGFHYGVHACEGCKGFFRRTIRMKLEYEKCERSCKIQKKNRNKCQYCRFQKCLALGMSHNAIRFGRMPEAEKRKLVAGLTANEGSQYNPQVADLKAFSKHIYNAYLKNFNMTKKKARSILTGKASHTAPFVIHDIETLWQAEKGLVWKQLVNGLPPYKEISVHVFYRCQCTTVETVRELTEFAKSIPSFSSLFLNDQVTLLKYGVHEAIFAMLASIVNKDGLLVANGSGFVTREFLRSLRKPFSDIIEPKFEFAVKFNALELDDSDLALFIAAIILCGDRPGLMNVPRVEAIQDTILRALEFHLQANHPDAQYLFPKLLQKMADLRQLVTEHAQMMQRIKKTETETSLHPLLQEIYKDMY
In short: (§1)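 Cell-based Gal-4 transactivation assay in COS-7 cells transfected with PPARα, PPARδ or PPARγ ligand-binding domain. EC50 and Emax were derived, with Emax as maximum activation in percent of control. EC50s are means of at least two independent experiments performed in triplicate.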

[2] = target: T2, Peroxisome proliferator-activated receptor gamma (Homo sapiens, UniProt P37231); assay: Transactivation of human GAL4-fused PPARgamma LBD expressed in African green monkey COS7 cells co-expressing 5Gal4 pGL3 TK Luc after overnight incubation by luciferase reporter gene assay; assay type: cell-based; in short: as §1
T2 sequence (P37231 whole entry): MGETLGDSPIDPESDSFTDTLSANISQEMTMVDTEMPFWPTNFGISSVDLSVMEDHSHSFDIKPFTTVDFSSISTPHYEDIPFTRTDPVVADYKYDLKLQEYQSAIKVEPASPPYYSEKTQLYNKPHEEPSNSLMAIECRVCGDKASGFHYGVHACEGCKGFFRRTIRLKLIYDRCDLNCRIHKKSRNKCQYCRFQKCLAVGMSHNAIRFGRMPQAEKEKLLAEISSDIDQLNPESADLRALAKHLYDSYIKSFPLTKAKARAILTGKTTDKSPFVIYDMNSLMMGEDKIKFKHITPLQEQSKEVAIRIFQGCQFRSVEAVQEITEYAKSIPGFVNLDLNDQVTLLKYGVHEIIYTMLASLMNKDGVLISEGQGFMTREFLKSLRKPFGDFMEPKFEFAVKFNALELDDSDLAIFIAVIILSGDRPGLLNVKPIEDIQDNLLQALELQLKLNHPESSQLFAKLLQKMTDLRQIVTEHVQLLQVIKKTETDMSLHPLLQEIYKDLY

[3] = target: T3, Peroxisome proliferator-activated receptor delta (Mus musculus, UniProt P35396); assay: Transactivation of mouse GAL4-fused PPARdelta LBD expressed in African green monkey COS7 cells co-expressing 5Gal4 pGL3 TK Luc after overnight incubation by luciferase reporter gene assay; assay type: cell-based
T3 sequence (P35396 whole entry): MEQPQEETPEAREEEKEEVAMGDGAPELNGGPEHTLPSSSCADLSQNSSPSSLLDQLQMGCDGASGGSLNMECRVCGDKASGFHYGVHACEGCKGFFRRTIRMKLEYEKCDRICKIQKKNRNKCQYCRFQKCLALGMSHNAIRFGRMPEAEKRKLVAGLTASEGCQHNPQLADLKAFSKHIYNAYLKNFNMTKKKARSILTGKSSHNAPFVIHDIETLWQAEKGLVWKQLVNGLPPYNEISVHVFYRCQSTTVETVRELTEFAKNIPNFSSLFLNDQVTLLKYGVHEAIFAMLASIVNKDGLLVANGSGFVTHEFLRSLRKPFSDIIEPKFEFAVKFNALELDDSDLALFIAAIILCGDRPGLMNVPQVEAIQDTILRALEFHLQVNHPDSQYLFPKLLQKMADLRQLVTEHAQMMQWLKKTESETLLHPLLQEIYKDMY

[4] = target: T4, Peroxisome proliferator-activated receptor delta (Mus musculus) (UniProt P35396); assay: Transactivation of PPARdelta in mouse C2C12 cells assessed increase in [14C]oleate beta-oxidation at 10 uM preincubated for 48 hrs followed by [14C]oleate addition during last 2 hrs of incubation period relative to control; assay type: cell-based
T4 sequence (whole entry): T3 sequence (P35396 whole entry)
In short: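 Fatty acid beta-oxidation was used as the functional read-out. PPARα activity was tested in human hepatoma HuH7 cells and PPARδ activity in mouse myoblast C2C12 cells, at 1, 3, 10 and 30 µM. Values are % beta-oxidation, mean of at least 2 independent experiments run in triplicate, with single-experiment values flagged.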

[5] = target: T2, Peroxisome proliferator-activated receptor gamma; assay: Transactivation of recombinant GST-tagged PPARgamma (unknown origin) expressed in Escherichia coli assessed as N-terminal biotin-labeled LCOR (39 to 63 residues) co-activator recruitment by TR-FRET assay
[6] = target: T5, Peroxisome proliferator-activated receptor gamma (Homo sapiens) (UniProt P37231); assay: Transactivation of human GAL4-fused PPARgamma LBD expressed in African green monkey COS7 cells co-expressing 5Gal4 pGL3 TK Luc after overnight incubation by luciferase reporter gene assay relative to rosiglitazone; assay type: cell-based; in short: as §1
T5 sequence (whole entry): T2 sequence (P37231 whole entry)

[7] = target: T2, Peroxisome proliferator-activated receptor gamma
[8] = tested on: Rattus norvegicus; assay: Toxicity in Sprague-Dawley rat assessed as reduction in hematocrit level at 100 to 1000 mg/kg for 4 weeks; assay type: organism-based; details: in vivo, 672 h
In short: (§2)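 Sprague-Dawley rats were treated at 100 and 1000 mg/kg. Hematocrit and plasma volume were measured after 4 weeks and heart weight after 6 weeks. Analysis was one-way ANOVA with Dunnett's test versus control.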

[9] = tested on: Rattus norvegicus; assay: Toxicity in Sprague-Dawley rat assessed as effect on plasma volume at 100 to 1000 mg/kg for 4 weeks by evans blue dye based assay; assay type: organism-based; details: in vivo, 672 h; in short: as §2
[10] = target: T2, Peroxisome proliferator-activated receptor gamma; remark: listed apart in the source
[11] = Apparent permeability from basolateral to apical side in human Caco2 cells at 10 uM after 2 hrs by LC-MS/MS analysis; assay type: ADME, cell-based, Caco-2
[12] = tested on: Mus musculus; assay: Hypolipidemic activity in C57BL/Ks mouse model of diabetic dyslipidemia assessed as decrease in plasma triglyceride level at 10 mg/kg, po qd administered via gavage for 10 days measured 4 hrs post last dose; assay type: functional, organism-based
In short: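 Homozygous male C57BL/Ks-db (db/db) mice were gavaged once daily at 10 or 30 mg/kg, for 5 or 10 days. Retro-orbital blood was drawn before treatment and 4 h after the last gavage. Glucose and triglycerides were measured in serum. Results are expressed as % variation on the final day versus the control group. Analysis was one-way ANOVA with Dunnett's test.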

Compound | Emax [1] | EC50 [2] | EC50 [3] | Activity [4] | EC50 [5] | Emax [6] | EC50 [7] | Activity [8] | Activity [9] | EC50 [10] | Papp ([11]; caco-2, 2 h, 10 µM) | Activity [12] | Papp B→A at 2 h, 10 µM ([11]; Caco-2)
O=C(O)CCCc1cc2cc(Cl)ccc2n1S(=O)(=O)c1ccc2ncsc2c1 [LANIFIBRANOR] | 105% | 0.206 µM | 1.56 µM | 67% | 0.727 µM | 79% | 1.14 µM | Non-Toxic | Non-Toxic | 3.27 µM | 2 nm/s |  | 
O=C(O)CCc1cc2cc(Cl)ccc2n1S(=O)(=O)c1ccccc1 | 56% | 1.56 µM |  | 12% |  | 43% |  |  |  |  |  | inactive | 144 nm/s
